Hits are enriched below; roughly 1.3% of the tested compounds scored in any of these assays.
proCasp7 act – procaspase-7 activators, primary screen, counter-screen for procaspase-3 activator project, biochemical, absorbance, HTS, human | Caspase-7 (Homo sapiens), P55210 | recombinant procaspase-7, Ac-DEVD-pNA absorbance 405 nm; D23A/D198A/D206A triple mutant, cannot self-cleave; scale: DMSO 0, 5 µM enzyme 100 | AID 463210, 2010 | 330,000 tested, 0.093% active | activation, % at 8.5 µM;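 active means percent activation above the screen-wide mean plus 3 SD, cut at about 25% in these data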
Target sequence (P55210 whole entry D23A/D198A/D206A): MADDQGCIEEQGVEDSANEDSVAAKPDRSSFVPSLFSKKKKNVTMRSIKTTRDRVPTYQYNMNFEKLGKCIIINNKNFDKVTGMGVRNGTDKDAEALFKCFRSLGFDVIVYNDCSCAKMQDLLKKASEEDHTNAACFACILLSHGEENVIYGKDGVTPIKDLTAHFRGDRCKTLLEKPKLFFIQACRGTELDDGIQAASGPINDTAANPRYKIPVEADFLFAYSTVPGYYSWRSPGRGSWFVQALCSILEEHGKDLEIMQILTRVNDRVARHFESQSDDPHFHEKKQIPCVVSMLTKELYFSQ
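signal = Epi-absorbance of released pNA at 405 nm, two timepoints | assay system = Uncleavable procaspase-7 mutant enzyme | reagent = Ac-DEVD-pNA substrate, 400 µM as added | times = 1 h enzyme–compound preincubation and 2 h substrate reaction, both 25 °C | benchmarks = low DMSO alone, high DMSO plus 5 µM PC-7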
VLA-4 inh – inhibition in human VLA-4 binding assay, primary screen, VLA-4 allosteric modulator project, MLPCN library, flow cytometry, VLA-4 expressing cells | ligand binding flow cytometry | Integrin alpha-4 (Homo sapiens), P13612 | AID 2557, 2010 | 330,000 tested, 0.2% active | inhibition, % (about 7 µM as worked out from the volumes in the protocol); in the data active means inhibition above about 50%
JMJD2C inh – inhibitors of GASC-1 histone demethylase, primary screen, biochemical, fluorescence, DELFIA europium | GST-JMJD2C(1-420) H3K9me3 demethylation | inhibition, % at 2.35 µM | 330,000 tested, 0.069% active | AID 2099, 2009;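 active means more than half of a compound's replicate wells show inhibition beyond 50%, single wells judged on their own value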;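 further: signal counts dimethyl H3K9 product captured on neutravidin plate; 0% = median of DMSO wells and 100% = 0.3 times that DMSO median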
procasp3 activ – activators of human procaspase-3 D3A mutant, primary screen, biochemical, absorbance, PC-3 D3A mutant, single concentration. Caspase-3 (Homo sapiens), P42574. recombinant procaspase-3 D3A, Ac-DEVD-pNA absorbance 405 nm. activation, % at 8.5 µM. 330,000 tested, 0.11% active. AID 463141, 2010;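 active means activation above the mean of all tested compounds plus 3 SD, cut at about 21% in these data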;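 further: 0% = DMSO alone and 100% = DMSO wells spiked with extra 5 µM PC-3 D3A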
Target sequence (P42574 whole entry D9A/D28A/D175A): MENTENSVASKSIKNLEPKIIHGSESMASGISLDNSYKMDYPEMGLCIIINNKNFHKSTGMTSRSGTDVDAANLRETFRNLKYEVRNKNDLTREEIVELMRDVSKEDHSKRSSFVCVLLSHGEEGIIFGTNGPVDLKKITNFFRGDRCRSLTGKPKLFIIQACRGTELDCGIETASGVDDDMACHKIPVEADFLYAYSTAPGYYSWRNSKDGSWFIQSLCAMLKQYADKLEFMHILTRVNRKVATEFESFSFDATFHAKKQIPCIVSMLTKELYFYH
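material = Procaspase-3 D3A mutant | probe or stimulus = Ac-DEVD-pNA | compound = single dose, 8.5 µM nominal compound, 0.8% DMSO | timing = 1 h preincubation, 2 h reaction | measured by = 405 nm absorbance of p-nitroaniline, reads at 0 and 120 min | benchmarks = DMSO-only low control, 5 µM PC-3 D3A high control | repeats = singlicate, each compound tested once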
Lipid droplet – inhibitors of hepatocyte lipid droplet formation, primary screen, imaging, high-throughput imaging, BODIPY stain. AML12 mouse hepatocytes, oleate lipid droplets. inhibition, % at 6.5 µM. 240,000 tested, 0.4% active;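 active means lipid droplet intensity inhibited by at least 50%, with more than 500 cells counted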
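Assay system: AML12 mouse liver cells | Compound: 6.5 µM single-point dosing | Schedule: Overnight exposure | Technique: Fluorescence imaging, 20x objective, two fields per well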
GRK2 aptamer HTS – compounds blocking aptamer binding on GRK2 – biochemical, human GRK2, bead flow cytometry, HTS, primary screen; Beta-adrenergic receptor kinase 1 (Homo sapiens), P25098; FAM-aptamer displacement from GRK2; inhibition of aptamer binding, % at 10 µM; 330,000 tested, 0.59% active; AID 488847, 2010;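 active means inhibition of aptamer binding above 40%, roughly 3 SD of noise, on plates passing a quality check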;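 further: median bead fluorescence of bound FAM aptamer so fluorescent compounds give negative values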
Hep lipid conf – hepatocyte lipid droplet accumulation inhibitors, confirmation, imaging, AML12 mouse hepatocytes, single concentration, high-content; shares compounds with Lipid droplet; BODIPY lipid droplet imaging; droplets induced with 100 µM oleic acid; inhibition, % at 5.2 µM; 870 tested, 65% active; AID 463183, 2010;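 active means inhibition of lipid droplet metric at least 50%, with more than 300 cells in each of four replicates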;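 further: plate controls were DMSO with oleic acid for no effect and 5 µM Triacsin-C for full effect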
AML12 cytotox – AML12 hepatocyte cytotoxicity, counter-screen for hepatic lipid droplet formation project, imaging, DAPI nuclear morphology imaging | z-score at 5 µM | shares compounds with Lipid droplet | AML12 mouse hepatocytes; active compounds read high; cells fed 100 µM oleate overnight | 870 tested, 3% active; in the data active means z-score above about 6.3;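 further: compound exposure lasted overnight at 37 °C before fixation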
AML12 tox conf – AML12 hepatocyte cytotoxicity, confirmation, cytotoxicity control for hepatic lipid droplet formation project, cell-based, single concentration; shares compounds with Lipid droplet; cytotoxicity, % at 50 µM; AML12 mouse hepatocyte viability, ATP luminescence; cells loaded with 100 µM oleic acid; 530 tested, under 10 active; AID 463219, 2010;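 active means cytotoxicity above 50% in each of four replicates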;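 further: compound exposure lasted overnight at 37 °C before the ATP read; 0% = DMSO-treated cells and 100% = wells with no cells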
An asterisk follows results filed as active; . = no result given.

SMILES	proCasp7 act	VLA-4 inh	JMJD2C inh	procasp3 activ	Lipid droplet	GRK2 aptamer HTS	Hep lipid conf	AML12 cytotox	AML12 tox conf
CCOC(=O)N1CCC(NC(=O)CSCc2nc(-c3ccccc3Cl)oc2C)CC1	-2	13	-3	-3	-1	3	.	.	.
Fc1ccc(N2CCN(c3nc(CN4CCOCC4)nc4scc(-c5ccccc5)c34)CC2)cc1	-16	10	3	-2	18	4	.	.	.
O=C(NCc1ccon1)c1ccc(OC2CCN(CCc3ccccc3)CC2)cc1	-2	0	-4	-1	-1	0	.	.	.
Cc1ccc(-n2nnnc2SCC(=O)Nc2ncc(Cc3ccccc3Cl)s2)cc1	7	12	0	4	79*	2	104*	0.26	10
CCc1cccc(NC(=O)c2ccc3c(=O)n4c(nc3c2)CCCCC4)c1	3	-173	-1	3	-18	8	.	.	.
COc1ccc2c(c1)c(CC(=O)Nc1ccc(C(C)=O)cc1)c(C)n2C(=O)c1ccc(Cl)cc1	10	15	2	1	73*	0	77*	-0.59	5
Cc1ccc(OCCN2CCN(C(=O)CCC(=O)Nc3nnc(CC(C)C)s3)CC2)cc1	-3	-9	-3	-8	2	1	.	.	.
CCOc1ccc(NC(=O)COc2ccc(C(=O)NCC3CCCO3)cc2OC)cc1 (stereo unspecified)	7	13	-3	-2	.	2	.	.	.
CCC1Sc2ccccc2N(CC(=O)NCc2ccccc2OC)C1=O (stereo unspecified)	-8	-4	13	0	.	2	.	.	.
CCOc1ccc(NS(=O)(=O)c2cc(C(=O)N3CCC3)ccc2Cl)cc1	9	5	-14	14	.	0	.	.	.
CCNC(=S)N1CCc2cc(OC)c(OC)cc2C1COc1ccccc1OC (stereo unspecified)	5	0	-3	-1	62*	0	93*	-0.38	3
Cc1ccc(C(=O)Nc2ccc(N3CCN(C)CC3)cc2)cc1C	5	7	9	1	-4	0	.	.	.
CCCOc1ccc(C2=NNC(c3cccs3)=Nc3ccc(OC)cc32)cc1	9	21	-49	11	52*	5	50	0.17	.
COc1ccc(CCC2CCNCC2)cc1	6	14	7	7	-1	0	.	.	.
CCCNC(=O)COC(=O)/C=C/c1ccc(C)o1	1	6	3	4	21	4	.	.	.
CCc1cccc(NC(=O)CCCn2nc(CC)n3c(cc4occc43)c2=O)c1	16	0	8	-1	53*	7	94*	-0.16	3
Cc1sc2ncn(CC(=O)OC(C)C)c(=O)c2c1C	.	.	.	.	-16	.	.	.	.
O=C(NC1CCCCC1)N1CCCc2ccccc21	8	-4	-6	2	.	2	.	.	.
CCOc1cc([C@@H]2C[C@H]3CN(c4ccccc4)C(=O)[C@]34CCCN24)ccc1OC	11	8	-4	-2	80*	0	97*	0.57	19
COc1cccc(NC(=O)CNC(=O)[C@@H]2Cc3ccccc3CN2C(=O)OC(C)(C)C)c1	6	-111	-16	7	5	3	.	.	.
CN(C)c1ccc(C2(c3ccc(N(C)C)cc3)OC(=O)c3cc(N)ccc32)cc1	1	-18	1	7	4	0	.	.	.
Cc1nn(-c2ccc([N+](=O)[O-])cc2)c2c1C(c1cccc(Br)c1)N1C(=N2)C(=O)Nc2ccccc21 (stereo unspecified)	-1	0	-14	-3	118*	1	82*	0.12	-5
O=C1/C(=C/c2ccc([N+](=O)[O-])cc2)CCC1C1CCCC1 (stereo unspecified)	3	-3	-9	-4	54*	0	15	-0.71	.
COc1nc(C)nc2c1ccc1ccccc12	-7	-6	5	-3	52*	3	2	-0.096	.
Cc1ccc(-n2nc3c(=O)n(C(C)C(=O)NCCc4cccs4)nc(C)c3c2C)cc1 (stereo unspecified)	1	-2	2	-13	53*	0	96*	-0.5	20
SMILES	proCasp7 act	VLA-4 inh	JMJD2C inh	procasp3 activ	Lipid droplet	GRK2 aptamer HTS	Hep lipid conf	AML12 cytotox	AML12 tox conf
C=CCN(C(=O)c1csnn1)C(C(=O)NCc1ccc(F)cc1)c1ccccc1F (stereo unspecified)	-5	-6	5	2	25	0	.	.	.
CCOc1ccc(CCNC(=O)COC(=O)/C=C/c2ccc(OC)c(OC)c2)cc1OCC	-2	-7	8	-1	94*	3	109*	-0.73	7
CCOc1ccc(CCNC(=O)CSCc2ccc(C)cc2)cc1OCC	-3	12	2	1	88*	0	109*	-0.82	.
CC(C)Cn1c(N)c(C(=O)COC(=O)c2cc(C3CC3)nc3ccccc23)c(=O)n(C)c1=O	5	22	-6	-5	74*	0	85*	0.016	.
COc1ccc(NC(=O)COC(=O)C2CC(=O)N(c3ccc(C)cc3)C2)cc1 (stereo unspecified)	-1	6	7	-1	.	0	.	.	.
O=C(NC(=S)Nc1ccccn1)c1ccc(-c2ccccc2)cc1	-2	5	-3	2	94*	0	16	-0.62	.
Cn1ncc([N+](=O)[O-])c1C(=O)NC1CCCCC1	-1	-14	21	6	2	4	.	.	.
CCOC(=O)c1ccc(NC(=O)CSc2nc3c(c(=O)n2-c2ccccc2OC)SCC3)cc1	12	0	25	-7	87*	1	105*	-0.5	2

Bioassay records as filed in PubChem BioAssay.
